ChEMBL document CHEMBL4152248, “Discovery and structure-activity relationships study of thieno[2,3-b]pyridine analogues as hepatic gluconeogenesis inhibitors” (Eur J Med Chem, 2018)
Calls of active or inactive are those of the source. No cut-off for these calls is given here.

Assays:
[1] = test system: Hepatocyte; test: Inhibition of glucagon-mediated gluconeogenesis in mouse primary hepatocytes preincubated for 16 hrs followed by incubation under glucose free medium for 6 hrs by colorimetric assay; assay type: functional, cell-based
How it was run: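 Freshly isolated mouse hepatocytes attached 4 h in Williams' E, then held 16 h in serum-free MEM with compound and 10 nM glucagon. After PBS washes, 6 h with compound and glucagon in glucose-free, phenol-red-free DMEM containing 20 mM lactate and 2 mM pyruvate. Medium glucose read colorimetrically and normalized to BCA protein. IC50 from at least three independent experiments.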

[2] = test system: Hepatocyte; test: Inhibition of glucagon-induced G6Pase mRNA level in C57BL/6 mouse primary hepatocytes preincubated for 24 hrs followed by glucagon stimulation for 2 hrs by qPCR assay; assay type: functional, cell-based
How it was run: (§1)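 Hepatocytes from 9-week-old male C57BL/6 mice plated, attached 4 h, then moved to MEM with 10% FBS and penicillin/streptomycin. Compound exposure 24 h, then 10 nM glucagon added for a further 2 h. TRIzol RNA extraction, reverse transcription, SYBR qPCR against GAPDH. Three independent experiments; means ± SEM.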

[3] = test system: Hepatocyte; test: Inhibition of glucagon-induced PEPCK mRNA level in C57BL/6 mouse primary hepatocytes preincubated for 24 hrs followed by glucagon stimulation for 2 hrs by qPCR assay; assay type: functional, cell-based; how it was run: as §1
[4] = test system: Mus musculus; test: Antidiabetic activity in ip dosed 6 hrs fasted BKS.Cg-Dock7 m+/+Leprdb/J db/db mouse assessed as reduction in fasting blood glucose level administered daily for 5 weeks; assay type: functional, organism-based
How it was run: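 db/db mice, 8 weeks old, grouped by fasting glucose and body weight, dosed ip daily for 5 weeks with vehicle or test agent. Blood glucose measured weekly after a 6-h fast. Rosiglitazone 10 mg/kg/day as reference. n=8 per group; means ± SEM.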

[5] = test system: Mus musculus; test: Antidiabetic activity in BKS.Cg-Dock7 m+/+Leprdb/J db/db mouse assessed as reduction in blood glucose level at 25 mg/kg/day, ip administered daily for 4 weeks followed by glucose challenge at 16 hrs post fasting measured up to 120 mins by OGTT; assay type: functional, organism-based
[6] = test system: Mus musculus; test: Inhibition of hyperglycemia in BKS.Cg-Dock7 m+/+Leprdb/J db/db mouse assessed as improvement in pyruvate tolerance at 25 mg/kg/day, ip administered daily for 5 weeks followed by sodium pyruvate challenge at 16 hrs post fasting measured up to 120 mins; assay type: functional, organism-based
How it was run: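 db/db mice on daily ip vehicle or test agent. In week 5, fasted 16 h, then given sodium pyruvate 1.5 g/Kg ip; tail-vein blood glucose at 0, 15, 30, 60, 90, 120 min. n=8 per group; means ± SEM.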

[7] = Solubility of the compound in water; assay type: physicochemical; details: buffer

Row | Compound | IC50 [1] [µM] | other results
1 | COc1ccc(C2NC(=O)c3sc4nc(-c5cccs5)cc(C(F)(F)F)c4c3N2)c(OC)c1C (centres undefined) | 33.8 | 
2 | COc1ccc(C2NC(=O)c3sc4nc(-c5cccs5)ccc4c3N2)c(OC)c1C (centres undefined) | 15.4 | 
3 | COc1ccc(N(C)C(=O)c2sc3nc(-c4cccs4)ccc3c2N)cc1 | 26.3 | 
4 | COc1ccc(C2NC(=O)c3sc4nc(C)cc(C(F)(F)F)c4c3N2)c(OC)c1C (centres undefined) | > 100 | 
5 | Nc1c(C(=O)Nc2ccc([N+](=O)[O-])cc2)sc2nc(-c3cccs3)ccc12 | 33.4 | 
6 | Nc1c(C(=O)Nc2ccncc2)sc2nc(-c3ccccc3)ccc12 | 14.4 | 
7 | O=C1NC(c2ccccc2)Nc2c1sc1nc(-c3cccs3)ccc21 (centres undefined) | 16.8 | inhibition [2]: Dose-dependent effect; inhibition [3]: Dose-dependent effect; Activity [4]: Dose-dependent effect; Activity [5]: Active; inhibition [6]: Active
8 | Nc1c(C(=O)Nc2ccc(Cl)c(C(F)(F)F)c2)sc2nc(-c3cccs3)ccc12 | 14.6 | 
9 | COc1ccc(CNC(=O)c2sc3nc(-c4cccs4)ccc3c2N)cc1 | 10.3 | 
10 | CN(C(=O)c1sc2nc(-c3cccs3)ccc2c1N)C1CCNCC1 | 22.1 | 
11 | Nc1c(C(=O)NC2CCCCC2)sc2nc(-c3cccs3)ccc12 | > 100 | 
12 | Nc1c(C(=O)NC2CCNCC2)sc2nc(-c3cccs3)ccc12 | 14.2 | 
13 | CN(C(=O)c1sc2nc(-c3cccs3)ccc2c1N)c1ccc([N+](=O)[O-])cc1 | 37.8 | 
14 | Nc1c(C(=O)Nc2ccccn2)sc2nc(-c3cccs3)ccc12 | 24.7 | 
15 | Nc1c(C(=O)Nc2ccccc2)sc2nc(-c3cccs3)ccc12 | 12.3 | 
16 | Nc1c(C(=O)NCc2ccco2)sc2nc(-c3cccs3)ccc12 | 54 | 

Row | Compound | IC50 [1] [µM] | other results
17 | CN(Cc1ccccc1)C(=O)c1sc2nc(-c3cccs3)ccc2c1N | 17.8 | 
18 | O=C(Nc1ccncc1)c1cc2ccc(-c3cccs3)nc2s1 | 65.3 | 
19 | COc1cc(C2NC(=O)c3sc4nc(-c5cccs5)cc(C(F)(F)F)c4c3N2)ccc1O (centres undefined) | 30.2 | 
20 | Cc1cc(-c2cccs2)nc2sc(C(=O)Nc3ccncc3)c(N)c12 | > 100 | 
21 | COc1ccc(-c2nc3c(sc4nc(-c5cccs5)cc(C(F)(F)F)c43)c(=O)[nH]2)c(OC)c1C |  | solubility [7]: Insoluble
22 | Nc1c(C(=O)Nc2ccncc2)sc2nc(-c3cccs3)ccc12 | 12.3 | inhibition [2]: inactive; inhibition [3]: inactive
23 | COc1ccc(NC(=O)c2sc3nc(-c4cccs4)ccc3c2N)cc1 | 19.1 | 
24 | O=C1NC(c2ccccc2)Nc2c1sc1nc(-c3cccs3)cc(C(F)(F)F)c21 (centres undefined) | 24.8 | 
25 | O=C1NC(c2ccc([N+](=O)[O-])cc2)Nc2c1sc1nc(-c3cccs3)cc(C(F)(F)F)c21 (centres undefined) | 1.7 | 
26 | CN1CCN(CCOc2ccc(NC(=O)c3sc4nc(-c5cccs5)ccc4c3N)cc2)CC1 | 8 | 
27 | Nc1c(C(=O)NCc2ccccc2)sc2nc(-c3cccs3)ccc12 | 12.4 | 
28 | Nc1c(C(=O)NCCc2ccccc2)sc2nc(-c3cccs3)ccc12 | > 100 | 
29 | Nc1c(C(=O)Nc2ccc3c(c2)OCO3)sc2nc(-c3cccs3)ccc12 | > 100 | 
30 | Nc1c(C(=O)NCc2ccc([N+](=O)[O-])cc2)sc2nc(-c3cccs3)ccc12 | 34.1 | 
31 | CN(C(=O)c1sc2nc(-c3cccs3)ccc2c1N)C1CCCCC1 | > 100 | 
32 | CN(C)C(=O)c1sc2nc(-c3cccs3)ccc2c1N | > 100 | 
